Test results taken from ChEMBL document CHEMBL3352617, “Discovery of 9-(1-phenoxyethyl)-2-morpholino-4-oxo-pyrido[1,2-a]pyrimidine-7-carboxamides as oral PI3Kβ inhibitors, useful as antiplatelet agents” (Bioorg Med Chem Lett, 2014).
≈ marks a conversion by molar mass, not a printed value. Values belong to the molecule of their own block, whether it stands above or below them. Calls of active or inactive are those of the source. The calls are words filed in the database; no cut-off is given here.

Key:
[1] = Volume of distribution at steady state in Beagle dog at 1 umol/kg, iv and 2 umol/kg, po; assay type: ADME, organism-based, Canis lupus familiaris; conditions: in vivo, read-out: Vdss
Outline: (§1)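 Fasted male Beagle dogs dosed iv or po (iv N = 5, po N = 4). Plasma concentrations analysed by noncompartmental analysis to give CL, Vss and oral F.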

[2] = Apparent permeability across apical to basolateral side of human Caco2 cells at 10 uM at pH 6.5 by LC-tandem MS analysis; assay type: ADME, cell-based; conditions: Caco-2, pH 6.5
Outline: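 Caco-2 monolayers, apical-to-basolateral transport at pH 6.5. Result given as apparent permeability (Papp).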

[3] = Fraction unbound in dog plasma after 18 hrs at 37 degC after 18 hrs; assay type: ADME, cell-free, Canis lupus familiaris
Outline: (§2)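 Human and dog plasma. Fraction unbound measured by equilibrium dialysis, 18 h at 37 °C, reported as % unbound.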

[4] = Half life in iv dosed healthy volunteers plasma; assay type: ADME, organism-based; conditions: human
[5] = Half life in human hepatocytes at 2 uM by LCMS analysis; assay type: ADME, cell-based, Hepatocyte
Outline: (§3)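 Test compound incubated with human hepatocytes. Intrinsic clearance and half-life derived from compound disappearance.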

[6] = Antiplatelet activity against human platelet assessed as inhibition of collagen-induced platelet rich plasma aggregation by light transmission aggregometry; assay type: functional, cell-free
Outline: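 Human platelet rich plasma stimulated with collagen. Aggregation read by light transmission aggregometry in an in-house 96-well plate format.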

[7] = Volume of distribution in iv dosed healthy volunteers; assay type: ADME, organism-based; conditions: human, in vivo
[8] = Lipophilicity, log D of the compound at pH 7.4 by HPLC method; assay type: physicochemical; conditions: buffer
Outline: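 LogD measured experimentally at pH 7.4 by an HPLC method.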

[9] = Solubility of the compound in DMSO/HBSS at pH 7.4; assay type: physicochemical
Outline: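 Compound from DMSO stock added to HBSS buffer. Solubility measured at pH 7.4.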

[10] = Fraction unbound in human plasma after 18 hrs at 37 degC after 18 hrs; assay type: ADME, cell-free; outline: as §2
[11] = Antiplatelet activity against human platelet assessed as inhibition of ADP-induced whole blood aggregation by impedance aggregometry
[12] = Clearance in Beagle dog at 1 umol/kg, iv and 2 umol/kg, po; assay type: ADME, organism-based, Canis lupus familiaris; conditions: in vivo; outline: as §1
Hepatocyte = experiment: Intrinsic clearance in human hepatocytes at 2 uM by LCMS analysis; assay type: ADME, cell-based; outline: as §3
Rattus norvegicus = organism: Rattus norvegicus; experiment: Effect on insulin resistance in Sprague-Dawley rat assessed as HOMA-index at maximum compound concentration; assay type: ADME, organism-based; conditions: in vivo
Outline: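 Sprague-Dawley rats given compound. Relative HOMA insulin resistance index (plasma glucose × plasma insulin) compared with baseline and related to plasma concentration.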

[13] = biological target: Sodium channel protein type 5 subunit alpha (Homo sapiens, UniProt Q14524); experiment: Inhibition of human Nav1.5 channel expressed in CHO cells at 20.4 +/- 2.4 uM by patch clamp assay; assay type: cell-based
Canis familiaris [14] = organism: Canis familiaris; experiment: Ex vivo antiplatelet activity in Beagle dog assessed as inhibition of ADP-induced platelet aggregation; assay type: functional, Canis lupus familiaris
Outline: (§4)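 Anaesthetized dogs in a modified Folts' model. Saline vehicle given first, then consecutive iv doses over 30 min periods (bolus 0.03–1.3 µg/kg plus infusion 0.005–0.24 µg/kg/min). Measured: cyclic flow reductions, bleeding time, blood loss, ex vivo ADP-induced whole blood aggregation (Multiplate), and plasma exposure, related by PKPD.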

[15] = biological target: Voltage-gated inwardly rectifying potassium channel KCNH2 (Homo sapiens, UniProt Q12809); experiment: Inhibition of human ERG channel expressed in CHO cells at 20.4 +/- 2.4 uM by patch clamp assay; assay type: cell-based
Chain of Voltage-gated inwardly rectifying potassium channel KCNH2 (Q12809 whole entry): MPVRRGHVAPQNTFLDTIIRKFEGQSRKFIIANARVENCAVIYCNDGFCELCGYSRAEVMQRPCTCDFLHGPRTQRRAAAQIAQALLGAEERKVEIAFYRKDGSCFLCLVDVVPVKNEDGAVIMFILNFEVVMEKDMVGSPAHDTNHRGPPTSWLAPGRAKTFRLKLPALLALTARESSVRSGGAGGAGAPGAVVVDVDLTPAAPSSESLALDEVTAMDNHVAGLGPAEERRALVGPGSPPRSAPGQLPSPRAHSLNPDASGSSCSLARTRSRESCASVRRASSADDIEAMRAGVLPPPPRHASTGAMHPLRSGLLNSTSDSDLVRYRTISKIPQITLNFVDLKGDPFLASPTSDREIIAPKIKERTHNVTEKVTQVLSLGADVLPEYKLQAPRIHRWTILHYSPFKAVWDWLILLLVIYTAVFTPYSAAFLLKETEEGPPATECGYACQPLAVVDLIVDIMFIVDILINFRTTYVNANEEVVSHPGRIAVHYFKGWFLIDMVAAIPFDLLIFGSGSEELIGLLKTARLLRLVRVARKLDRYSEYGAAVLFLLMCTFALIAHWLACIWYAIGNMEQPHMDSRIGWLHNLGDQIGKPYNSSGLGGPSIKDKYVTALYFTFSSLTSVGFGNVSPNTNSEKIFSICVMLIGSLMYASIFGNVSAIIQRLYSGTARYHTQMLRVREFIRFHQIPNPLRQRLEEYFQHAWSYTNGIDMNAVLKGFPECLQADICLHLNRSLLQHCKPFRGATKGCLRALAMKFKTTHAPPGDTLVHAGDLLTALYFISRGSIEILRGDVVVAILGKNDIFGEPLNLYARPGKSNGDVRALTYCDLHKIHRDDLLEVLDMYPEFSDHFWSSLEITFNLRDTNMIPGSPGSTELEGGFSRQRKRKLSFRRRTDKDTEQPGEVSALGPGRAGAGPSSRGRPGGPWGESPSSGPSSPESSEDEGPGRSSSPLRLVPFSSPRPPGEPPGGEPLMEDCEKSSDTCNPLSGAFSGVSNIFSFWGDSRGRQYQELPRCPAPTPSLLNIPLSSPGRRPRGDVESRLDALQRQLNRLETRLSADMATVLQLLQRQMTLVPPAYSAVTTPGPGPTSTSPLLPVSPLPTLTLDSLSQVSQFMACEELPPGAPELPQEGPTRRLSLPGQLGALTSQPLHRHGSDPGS

CHO = experiment: Inhibition of human IKs channel expressed in CHO cells at 20.4 +/- 2.4 uM by patch clamp assay; assay type: cell-based
[16] = biological target: Voltage-dependent L-type calcium channel subunit beta-2 (Homo sapiens) (UniProt Q08289); experiment: Inhibition of human CACNB2 channel expressed in CHO cells at 20.4 +/- 2.4 uM by patch clamp assay; assay type: cell-based
Chain of Voltage-dependent L-type calcium channel subunit beta-2 (Homo sapiens) (Q08289 whole entry): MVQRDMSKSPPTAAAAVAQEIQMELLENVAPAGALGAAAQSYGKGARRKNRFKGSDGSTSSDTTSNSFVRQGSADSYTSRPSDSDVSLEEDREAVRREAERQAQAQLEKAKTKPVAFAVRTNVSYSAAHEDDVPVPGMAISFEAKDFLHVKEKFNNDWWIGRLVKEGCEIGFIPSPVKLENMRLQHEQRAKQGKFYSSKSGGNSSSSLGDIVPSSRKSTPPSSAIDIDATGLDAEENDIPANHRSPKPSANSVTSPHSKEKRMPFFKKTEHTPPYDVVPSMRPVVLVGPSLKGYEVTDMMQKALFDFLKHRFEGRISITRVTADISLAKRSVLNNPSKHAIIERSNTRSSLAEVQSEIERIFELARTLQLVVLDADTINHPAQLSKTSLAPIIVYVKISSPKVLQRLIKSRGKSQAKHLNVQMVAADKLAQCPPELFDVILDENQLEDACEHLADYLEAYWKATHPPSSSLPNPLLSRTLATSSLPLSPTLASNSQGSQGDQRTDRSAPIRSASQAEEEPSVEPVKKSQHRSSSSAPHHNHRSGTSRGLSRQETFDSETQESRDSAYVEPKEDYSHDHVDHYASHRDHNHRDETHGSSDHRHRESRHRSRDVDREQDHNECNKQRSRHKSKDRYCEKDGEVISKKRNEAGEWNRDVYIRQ

[17] = Antiplatelet activity against dog platelet assessed as inhibition of ADP-induced whole blood aggregation by impedance aggregometry; conditions: Canis lupus familiaris
[18] = biological target: Voltage-dependent calcium channel subunit alpha-2/delta-1 (Homo sapiens) (UniProt P54289); experiment: Inhibition of human CACNA2D1 channel expressed in CHO cells at 20.4 +/- 2.4 uM by patch clamp assay; assay type: cell-based
Canis familiaris [19] = experiment: Inhibition of ADP-induced platelet aggregation in iv dosed Beagle dog assessed as blood loss volume; assay type: organism-based, Canis lupus familiaris; conditions: in vivo; outline: as §4
[20] = biological target: Phosphatidylinositol 4,5-bisphosphate 3-kinase catalytic subunit gamma isoform (Homo sapiens, UniProt P48736); experiment: Inhibition of human recombinant PI3Kgamma assessed as PIP3 production by AlphaScreen assay
Chain of Phosphatidylinositol 4,5-bisphosphate 3-kinase catalytic subunit gamma isoform (P48736 whole entry, canonical isoform): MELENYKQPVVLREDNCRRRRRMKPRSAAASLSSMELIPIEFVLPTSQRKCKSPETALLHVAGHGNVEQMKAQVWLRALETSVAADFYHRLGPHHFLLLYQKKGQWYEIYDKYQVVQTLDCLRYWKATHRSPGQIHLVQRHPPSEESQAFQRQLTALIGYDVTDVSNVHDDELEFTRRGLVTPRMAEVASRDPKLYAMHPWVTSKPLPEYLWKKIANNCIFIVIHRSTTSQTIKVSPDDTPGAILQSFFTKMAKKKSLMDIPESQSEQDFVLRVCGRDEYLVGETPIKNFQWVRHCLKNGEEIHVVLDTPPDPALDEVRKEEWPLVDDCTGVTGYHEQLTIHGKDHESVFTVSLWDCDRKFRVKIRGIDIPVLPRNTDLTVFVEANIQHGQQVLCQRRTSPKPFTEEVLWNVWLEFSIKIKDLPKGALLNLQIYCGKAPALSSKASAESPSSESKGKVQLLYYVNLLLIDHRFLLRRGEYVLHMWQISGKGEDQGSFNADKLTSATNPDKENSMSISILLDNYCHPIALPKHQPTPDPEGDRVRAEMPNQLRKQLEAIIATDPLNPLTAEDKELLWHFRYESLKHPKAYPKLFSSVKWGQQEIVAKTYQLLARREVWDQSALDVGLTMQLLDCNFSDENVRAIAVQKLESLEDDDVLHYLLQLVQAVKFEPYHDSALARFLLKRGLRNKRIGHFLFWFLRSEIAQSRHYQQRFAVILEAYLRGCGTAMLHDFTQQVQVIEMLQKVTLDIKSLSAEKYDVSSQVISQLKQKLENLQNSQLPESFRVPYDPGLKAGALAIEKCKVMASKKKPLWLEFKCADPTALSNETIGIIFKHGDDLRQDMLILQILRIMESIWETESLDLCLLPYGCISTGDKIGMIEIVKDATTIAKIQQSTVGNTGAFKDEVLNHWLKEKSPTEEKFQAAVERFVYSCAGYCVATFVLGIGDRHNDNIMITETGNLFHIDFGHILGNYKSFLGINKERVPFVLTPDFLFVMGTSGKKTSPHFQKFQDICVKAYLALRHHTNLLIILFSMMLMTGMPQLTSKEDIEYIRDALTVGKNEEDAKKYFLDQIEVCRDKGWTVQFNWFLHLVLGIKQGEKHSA

[21] = biological target: T1, A-type voltage-gated potassium channel KCND3 (Homo sapiens, UniProt Q9UK17); experiment: Inhibition of human Kv4.3 channel expressed in CHO cells at 20.4 +/- 2.4 uM by patch clamp assay; assay type: cell-based
T1 sequence (Q9UK17 whole entry): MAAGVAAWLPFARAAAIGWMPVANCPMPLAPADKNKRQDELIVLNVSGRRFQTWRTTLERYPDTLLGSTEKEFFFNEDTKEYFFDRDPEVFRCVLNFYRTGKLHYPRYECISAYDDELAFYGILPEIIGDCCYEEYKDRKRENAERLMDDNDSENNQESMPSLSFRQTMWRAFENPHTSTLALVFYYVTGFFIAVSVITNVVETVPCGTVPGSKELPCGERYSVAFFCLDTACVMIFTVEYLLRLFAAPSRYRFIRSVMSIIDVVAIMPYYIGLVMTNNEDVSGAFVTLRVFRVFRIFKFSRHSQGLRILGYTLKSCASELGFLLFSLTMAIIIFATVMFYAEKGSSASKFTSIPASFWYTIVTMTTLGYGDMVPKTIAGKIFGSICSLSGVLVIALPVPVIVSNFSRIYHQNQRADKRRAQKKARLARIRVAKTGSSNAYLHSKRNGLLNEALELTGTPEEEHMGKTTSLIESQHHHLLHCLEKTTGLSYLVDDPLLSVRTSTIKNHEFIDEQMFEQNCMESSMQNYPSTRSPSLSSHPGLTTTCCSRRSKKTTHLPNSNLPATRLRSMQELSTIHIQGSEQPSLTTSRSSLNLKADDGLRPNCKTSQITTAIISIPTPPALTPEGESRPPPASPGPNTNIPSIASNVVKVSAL

[22] = biological target: Voltage-dependent L-type calcium channel subunit alpha-1C (Homo sapiens, UniProt Q13936); experiment: Inhibition of human CACNA1C channel expressed in CHO cells at 20.4 +/- 2.4 uM by patch clamp assay; assay type: cell-based
Chain of Voltage-dependent L-type calcium channel subunit alpha-1C (Q13936 whole entry): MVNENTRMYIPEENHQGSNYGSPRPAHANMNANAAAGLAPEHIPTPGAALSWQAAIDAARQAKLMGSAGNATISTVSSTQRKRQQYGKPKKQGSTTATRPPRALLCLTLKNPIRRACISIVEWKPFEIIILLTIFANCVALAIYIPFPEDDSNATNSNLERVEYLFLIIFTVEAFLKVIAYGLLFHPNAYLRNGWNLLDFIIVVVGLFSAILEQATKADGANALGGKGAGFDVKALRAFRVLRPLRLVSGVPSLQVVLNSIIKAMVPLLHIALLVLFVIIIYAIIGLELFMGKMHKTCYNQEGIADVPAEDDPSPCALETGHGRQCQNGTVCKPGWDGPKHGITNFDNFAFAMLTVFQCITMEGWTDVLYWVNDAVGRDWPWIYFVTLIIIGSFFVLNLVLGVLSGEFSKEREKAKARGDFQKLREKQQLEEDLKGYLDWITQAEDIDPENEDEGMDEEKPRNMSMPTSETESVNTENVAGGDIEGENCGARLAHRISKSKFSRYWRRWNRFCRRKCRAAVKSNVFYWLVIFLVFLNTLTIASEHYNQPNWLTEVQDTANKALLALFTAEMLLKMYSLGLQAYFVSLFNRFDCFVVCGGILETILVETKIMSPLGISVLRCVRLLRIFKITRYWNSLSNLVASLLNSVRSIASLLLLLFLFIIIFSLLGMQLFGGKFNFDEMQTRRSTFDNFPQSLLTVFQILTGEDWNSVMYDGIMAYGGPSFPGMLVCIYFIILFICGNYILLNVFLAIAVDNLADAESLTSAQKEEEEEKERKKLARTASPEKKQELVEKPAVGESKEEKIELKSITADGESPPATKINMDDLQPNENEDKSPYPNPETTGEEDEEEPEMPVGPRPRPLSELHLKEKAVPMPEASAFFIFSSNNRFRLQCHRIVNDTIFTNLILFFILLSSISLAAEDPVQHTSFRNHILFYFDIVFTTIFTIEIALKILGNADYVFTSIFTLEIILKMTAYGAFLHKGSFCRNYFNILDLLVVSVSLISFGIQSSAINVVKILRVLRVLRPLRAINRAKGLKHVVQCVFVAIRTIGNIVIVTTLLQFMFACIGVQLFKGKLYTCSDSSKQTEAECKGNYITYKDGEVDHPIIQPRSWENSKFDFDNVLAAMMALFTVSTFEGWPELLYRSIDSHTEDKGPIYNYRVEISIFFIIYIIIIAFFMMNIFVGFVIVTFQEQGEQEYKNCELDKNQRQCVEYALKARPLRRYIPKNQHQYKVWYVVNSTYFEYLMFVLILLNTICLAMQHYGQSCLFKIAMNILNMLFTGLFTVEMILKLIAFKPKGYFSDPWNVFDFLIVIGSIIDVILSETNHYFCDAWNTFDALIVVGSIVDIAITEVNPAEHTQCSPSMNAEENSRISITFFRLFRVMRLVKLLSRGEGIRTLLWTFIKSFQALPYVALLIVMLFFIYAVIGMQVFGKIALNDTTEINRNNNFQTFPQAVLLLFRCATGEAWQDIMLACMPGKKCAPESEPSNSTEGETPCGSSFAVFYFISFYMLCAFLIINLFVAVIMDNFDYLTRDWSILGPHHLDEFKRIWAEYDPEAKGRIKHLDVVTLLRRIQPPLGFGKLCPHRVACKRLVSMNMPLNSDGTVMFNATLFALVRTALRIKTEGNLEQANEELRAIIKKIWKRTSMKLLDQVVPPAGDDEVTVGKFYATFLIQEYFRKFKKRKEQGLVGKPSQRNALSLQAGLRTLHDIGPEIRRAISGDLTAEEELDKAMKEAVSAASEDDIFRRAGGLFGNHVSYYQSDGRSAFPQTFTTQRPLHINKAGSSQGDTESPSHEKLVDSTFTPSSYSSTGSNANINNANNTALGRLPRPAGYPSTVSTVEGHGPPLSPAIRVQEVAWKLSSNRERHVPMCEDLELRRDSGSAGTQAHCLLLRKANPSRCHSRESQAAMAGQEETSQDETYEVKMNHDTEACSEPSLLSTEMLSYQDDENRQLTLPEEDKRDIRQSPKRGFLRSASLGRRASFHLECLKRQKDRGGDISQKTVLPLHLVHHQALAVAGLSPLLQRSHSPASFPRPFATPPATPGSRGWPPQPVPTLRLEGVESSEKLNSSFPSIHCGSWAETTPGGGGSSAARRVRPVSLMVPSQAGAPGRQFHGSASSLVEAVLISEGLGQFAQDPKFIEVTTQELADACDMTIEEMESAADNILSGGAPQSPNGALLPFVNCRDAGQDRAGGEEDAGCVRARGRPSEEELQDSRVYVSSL

[23] = biological target: Voltage-dependent T-type calcium channel subunit alpha-1H (Homo sapiens) (UniProt O95180); experiment: Inhibition of human Cav3.2 channel expressed in CHO cells at 20.4 +/- 2.4 uM by patch clamp assay; assay type: cell-based
[24] = Oral bioavailability in Beagle dog at 2 umol/kg; assay type: ADME, organism-based, Canis lupus familiaris; conditions: in vivo; outline: as §1
[25] = biological target: T2, Phosphatidylinositol 4,5-bisphosphate 3-kinase catalytic subunit delta isoform (Homo sapiens, UniProt O00329); experiment: Inhibition of human recombinant PI3Kdelta assessed as PIP3 production by AlphaScreen assay
T2 sequence (O00329 whole entry): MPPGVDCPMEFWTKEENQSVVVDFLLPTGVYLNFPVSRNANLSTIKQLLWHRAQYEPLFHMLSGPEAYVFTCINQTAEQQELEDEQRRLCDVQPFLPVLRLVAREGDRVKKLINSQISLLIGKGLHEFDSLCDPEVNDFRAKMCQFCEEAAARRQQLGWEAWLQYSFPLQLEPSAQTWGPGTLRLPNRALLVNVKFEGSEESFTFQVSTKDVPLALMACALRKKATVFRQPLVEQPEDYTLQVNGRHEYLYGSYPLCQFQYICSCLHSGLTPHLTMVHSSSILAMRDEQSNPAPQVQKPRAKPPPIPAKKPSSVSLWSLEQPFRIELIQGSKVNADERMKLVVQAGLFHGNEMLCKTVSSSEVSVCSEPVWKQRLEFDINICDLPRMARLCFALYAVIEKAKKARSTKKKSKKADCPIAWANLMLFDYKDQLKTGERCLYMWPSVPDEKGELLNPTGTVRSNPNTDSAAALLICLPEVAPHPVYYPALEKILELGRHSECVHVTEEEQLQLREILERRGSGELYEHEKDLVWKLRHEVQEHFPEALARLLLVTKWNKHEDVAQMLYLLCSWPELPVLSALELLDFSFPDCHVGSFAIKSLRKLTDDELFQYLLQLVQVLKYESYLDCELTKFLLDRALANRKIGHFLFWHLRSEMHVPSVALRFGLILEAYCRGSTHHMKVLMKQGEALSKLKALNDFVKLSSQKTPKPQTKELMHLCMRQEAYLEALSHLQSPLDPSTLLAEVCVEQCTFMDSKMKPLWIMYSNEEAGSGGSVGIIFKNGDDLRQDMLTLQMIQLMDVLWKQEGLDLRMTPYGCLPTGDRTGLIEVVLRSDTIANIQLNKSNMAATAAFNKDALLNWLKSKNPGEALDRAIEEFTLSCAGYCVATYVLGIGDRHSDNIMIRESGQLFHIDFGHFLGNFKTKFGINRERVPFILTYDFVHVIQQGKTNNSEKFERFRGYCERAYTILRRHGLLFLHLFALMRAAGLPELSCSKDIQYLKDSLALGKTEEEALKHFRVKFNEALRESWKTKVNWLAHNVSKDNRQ

[26] = biological target: Sodium channel protein type 2 subunit alpha (Homo sapiens) (UniProt Q99250); experiment: Inhibition of human Nav1.2 channel expressed in CHO cells at 20.4 +/- 2.4 uM by patch clamp assay; assay type: cell-based
[27] = biological target: Voltage-dependent N-type calcium channel subunit alpha-1B (Homo sapiens) (UniProt Q00975); experiment: Inhibition of human Cav2.2 channel expressed in CHO cells at 20.4 +/- 2.4 uM by patch clamp assay; assay type: cell-based
Canis familiaris [28] = experiment: Inhibition of ADP-induced platelet aggregation in iv dosed Beagle dog assessed as bleeding time; assay type: organism-based, Canis lupus familiaris; conditions: in vivo; outline: as §4

Vd [1]: 14 L/kg
Papp A→B at 10 µM [2]: 18 ×10⁻⁶ cm/s
fraction unbound at 18 h [3]: 0.1
half-life [4]: 5 min
half-life at 2 µM [5]: 40 min
IC50 [6]: 280 nM
Vd [7]: 40 L
logD [8]: 0.75
solubility [9]: 100 µM (≈ 40.8 µg/mL)
fraction unbound at 18 h [10]: 0.08
IC50 [11]: 270 nM
clearance [12]: 17 mL/min/kg
Intrinsic clearance (CLint) (Hepatocyte): 17.5 µL/min
Compound: Cc1cc([C@@H](C)Nc2ccccc2C(=O)O)c2nc(N3CCOCC3)cc(=O)n2c1 [AZD-6482]

Vd [1]: 1.2 L/kg
fraction unbound at 18 h [3]: 0.42
half-life at 2 µM [5]: > 173 min
IC50 [6]: 210 nM
inhibition [16]: inactive
IC50 [17]: 950 nM
inhibition [18]: inactive
fold change (FC) (Canis familiaris [19]): 3.5
IC50 [20]: 83 µM
solubility [9]: > 1800 µM
inhibition (INH) [21]: Not Active
inhibition (INH) [22]: Not Active
inhibition [23]: inactive
bioavailability [24]: 31%
fraction unbound at 18 h [10]: 0.26
IC50 [25]: 400 nM
inhibition [26]: inactive
inhibition [27]: inactive
IC50 [11]: 1200 nM
clearance [12]: 8 mL/min/kg
fold change (FC) (Canis familiaris [28]): 3.5
Compound: C[C@@H](Oc1ccccc1)c1cc(C(=O)N(C)CCO)cn2c(=O)cc(N3CCOCC3)nc12
Activity (Rattus norvegicus): Non-toxic
inhibition (INH) [13]: Not Active
EC80 (Canis familiaris [14]): 0.69 µM
inhibition (INH) [15]: Not Active
inhibition (CHO): inactive
